pIC50: −log10 of the molar value. Calls of active or inactive are those of the source. The calls are words filed in the database; no cut-off is given here.
Key:
KB [1] = assay: Cytotoxicity against human KB cells expressing human RFC/FRalpha/PCFT after 96 hrs by CellTitre-Blue fluorescence assay in presence of folic acid; format: functional, cell-based
In short: (§1)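 KB cells were grown in FF-RPMI with DFBS and 2 nM LCV, exposed to antifolate (0–1 μM) for 96 h at 37 °C, and read by CellTiter-Blue fluorescence. IC50 was taken from dose–response curves relative to untreated cells. Protection arms added adenosine 60 μM, thymidine 10 μM, AICA 320 μM, or folic acid 200 nM. Means of 3–10 experiments.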

[2] = biological target: Bifunctional purine biosynthesis protein ATIC (Homo sapiens) (UniProt P31939); assay: Inhibition of AICARFTase in human KB cells assessed as accumulation of ZMP at 1 uM after 48 hrs by HPLC analysis; format: cell-based
In short: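 KB cells were treated with 1 μM drug for 48 h in FF-RPMI/10% DFBS with 2 nM LCV. Metabolites were extracted with 5% TCA and then ether. They were separated by SAX ion-exchange HPLC using an NH4H2PO4 gradient (5 mM pH 2.8 to 750 mM pH 3.9) over 25 min with detection at 280 nm. ZMP was quantified against a standard curve with an AraCMP internal control; three experiments.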

[3] = Cytotoxicity against chinese hamster PC43-10 cells expressing human RFC after 96 hrs by CellTitre-Blue fluorescence assay; format: functional, cell-based; details: Cricetulus griseus, PC43-10, 96 h
In short: (§2)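 CHO sublines were grown in FF-RPMI/DFBS; transfectants were maintained with G418. Cells were exposed to antifolate (0–1 μM) for 96 h at 37 °C with 2 nM LCV (RT16) or 25 nM LCV (R2/PCFT4). PC43-10 cells were grown in standard RPMI1640/DFBS instead. FRα specificity was tested by adding 200 nM folic acid. Viable cells were read by CellTiter-Blue fluorescence (ex 560/em 590), and IC50 was taken from dose–response curves; means of 3–10 experiments.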

KB [4] = assay: Cytotoxicity against human KB cells expressing human RFC/FRalpha/PCFT after 96 hrs by CellTitre-Blue fluorescence assay in presence of thymidine; format: functional, cell-based; in short: as §1
[5] = biological target: Folate receptor alpha (Homo sapiens) (UniProt P15328); assay: Displacement of [3H]folic acid from human FRalpha expressed in chinese hamster RT16 cells after 15 mins by scintillation counting analysis; format: cell-based
In short: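 FRα-expressing RT16 CHO cells (~1.5 × 10^6) were grown as monolayers. Bound folates were stripped with ice-cold acetate buffer (pH 3.5), then neutralised with HEPES-buffered saline (pH 7.4). Cells were then competed with [3H]folic acid against graded unlabelled ligand. Bound label read by scintillation, normalised to Folin-phenol protein (pmol/mg). Relative affinity = inverse molar ratio for 50% displacement, folic acid set at 1. Three experiments.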

KB [6] = assay: Induction of apoptosis in human KB cells assessed as late apoptotic cells at 1 uM after 96 hrs by Annexin V-FITC/7-AAD staining-based flow cytometry (reference value: 2.09%); format: functional
[7] = Cytotoxicity against chinese hamster RT16 cells expressing human FRalpha after 96 hrs by CellTitre-Blue fluorescence assay in presence of folic acid; format: functional, cell-based; details: Cricetulus griseus, RT16, 96 h; in short: as §2
KB [8] = assay: Cell cycle arrest in human KB cells assessed as accumulation at G1/G0 phase at 1 uM after 96 hrs by propidium iodide staining-based flow cytometry (reference value: 67.4%); format: functional
KB [9] = assay: Cell cycle arrest in human KB cells assessed as accumulation at S phase at 1 uM after 96 hrs by propidium iodide staining-based flow cytometry (reference value: 15.9%); format: functional
KB [10] = assay: Cell cycle arrest in human KB cells after 48 hrs by propidium iodide staining-based flow cytometry; format: functional
In short: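 KB cells exposed to 1 μM drug for 48 h in FF-RPMI with 10% DFBS and 2 nM LCV, harvested by trypsin and fixed in ice-cold ethanol. Stained with 50 μg/mL PI plus 100 μg/mL RNase for at least 20 min at room temperature in the dark. Flow cytometry counted at least 10 000 events. G1/G0, S, G2/M and sub-G1 fractions were fitted by Watson Pragmatic model.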

Chain of Bifunctional purine biosynthesis protein ATIC (Homo sapiens) (P31939 whole entry, looked up): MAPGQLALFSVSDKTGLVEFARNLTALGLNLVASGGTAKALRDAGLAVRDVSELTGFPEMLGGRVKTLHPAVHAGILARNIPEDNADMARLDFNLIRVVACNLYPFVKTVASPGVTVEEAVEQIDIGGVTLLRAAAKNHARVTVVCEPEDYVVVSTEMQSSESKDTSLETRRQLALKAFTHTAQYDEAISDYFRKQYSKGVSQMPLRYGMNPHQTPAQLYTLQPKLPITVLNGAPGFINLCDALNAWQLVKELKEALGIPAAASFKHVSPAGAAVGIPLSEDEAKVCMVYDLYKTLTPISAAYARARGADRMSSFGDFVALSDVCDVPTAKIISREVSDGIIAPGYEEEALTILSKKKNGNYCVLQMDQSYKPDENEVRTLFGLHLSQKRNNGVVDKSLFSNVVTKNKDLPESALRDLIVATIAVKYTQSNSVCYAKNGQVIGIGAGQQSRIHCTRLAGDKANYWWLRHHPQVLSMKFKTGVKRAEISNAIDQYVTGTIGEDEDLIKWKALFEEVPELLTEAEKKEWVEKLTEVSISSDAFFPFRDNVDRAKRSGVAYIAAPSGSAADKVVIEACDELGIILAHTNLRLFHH
Chain of Folate receptor alpha (Homo sapiens) (P15328 25-234 limits assumed): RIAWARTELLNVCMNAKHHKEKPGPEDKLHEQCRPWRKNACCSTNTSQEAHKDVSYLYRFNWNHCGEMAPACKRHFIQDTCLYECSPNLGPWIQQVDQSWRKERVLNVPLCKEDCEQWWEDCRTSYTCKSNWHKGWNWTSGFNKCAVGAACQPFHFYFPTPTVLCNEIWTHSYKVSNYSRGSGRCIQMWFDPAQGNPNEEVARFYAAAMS

Nc1nc2[nH]cc(CCCCc3ccc(C(=O)N[C@@H](CCC(=O)O)C(=O)O)cc3)c2c(=O)[nH]1
pIC50 (KB [1]): 6.15
inhibition [2]: Active
pIC50 [3]: 7.25
Activity (KB [4]): Active
Activity [5]: Active
Activity (KB [6]): 26.7%
pIC50 [7]: < 6.00
Activity (KB [8]): 12.9%
Activity (KB [9]): 48.2%
Activity (KB [10]): Active

From ChEMBL document CHEMBL3102834, “Discovery of 5-substituted pyrrolo[2,3-d]pyrimidine antifolates as dual-acting inhibitors of glycinamide ribonucleotide formyltransferase and 5-aminoimidazole-4-carboxamide ribonucleotide formyltransferase in de novo purine nucleotide biosynthesis: implications of inhibiting …” (J Med Chem, 2013)
